The results in this text go back to ChEMBL document CHEMBL2163326, “Investigations on the 1-(2-biphenyl)piperazine motif: identification of new potent and selective ligands for the serotonin(7) (5-HT(7)) receptor with agonist or antagonist action in vitro or ex vivo” (J Med Chem, 2012).

Assay [1] concerns the target T1, 5-hydroxytryptamine receptor 7 (Homo sapiens, UniProt P34969). The assay can be described thus: Displacement of [3H]-5-CT from human cloned 5HT7 receptor. For orientation: Displacement assays read how much labelled ligand stays bound in the presence of the test substance.
The target in assay [2] is Adrenergic receptor alpha-1 (Rattus norvegicus) (UniProt P15823+P23944+P43140). The assay can be described thus: Displacement of [3H]prazoin from rat cerebral cortex adrenergic alpha1 receptor at 100 nM. Type of assay: tissue-based. In a few lines: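 [3H]prazosin displacement was measured on rat cerebral cortex membranes, using one test concentration of 100 nM. Values are the mean of two independent experiments.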

In assay [3] the target is T2, 5-hydroxytryptamine receptor 1A (Homo sapiens, UniProt P08908).
T2 sequence (P08908 whole entry): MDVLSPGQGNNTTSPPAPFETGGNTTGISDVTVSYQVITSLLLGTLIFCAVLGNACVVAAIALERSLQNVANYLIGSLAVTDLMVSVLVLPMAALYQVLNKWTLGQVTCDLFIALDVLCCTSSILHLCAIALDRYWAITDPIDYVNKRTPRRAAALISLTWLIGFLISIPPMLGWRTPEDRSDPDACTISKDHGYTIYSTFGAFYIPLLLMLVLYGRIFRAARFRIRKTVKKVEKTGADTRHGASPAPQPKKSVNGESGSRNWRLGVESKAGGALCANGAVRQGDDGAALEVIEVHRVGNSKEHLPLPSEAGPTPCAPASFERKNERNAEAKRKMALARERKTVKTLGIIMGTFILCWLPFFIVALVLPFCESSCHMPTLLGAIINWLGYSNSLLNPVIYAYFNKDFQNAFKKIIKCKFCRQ
The assay can be described thus: Displacement of [3H]-8-OH-DPAT from human cloned 5HT1A receptor.

Assay [4] concerns the target 5-hydroxytryptamine receptor 7 (Rattus norvegicus, UniProt P32305). The assay can be described thus: Displacement of [3H]LSD from rat kidney proximal convoluted tubule 5HT7R expressed in COS7 cells. Type of assay: cell-based, COS-7.
The target of assay [5] is 5-hydroxytryptamine receptor 7 (Cavia porcellus) (UniProt P50407). The assay can be described thus: Agonist activity at 5HT7 receptor in guinea pig ileum assessed as inhibition of substance P-induced smooth muscle contraction at 1 uM in presence of 3 uM SB-269970. The class given is functional, tissue-based. In a few lines: (§1)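 Isolated guinea pig ileum was contracted with substance P. Relaxation was scored as percent relaxation of that contraction. Each run included a cocktail of non-5-HT7 receptor antagonists. To test 5-HT7 mediation, relaxation was repeated with the selective 5-HT7 antagonist at 3 μM; reversal was taken as 5-HT7-mediated.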

The target is the same in assay [6]. The assay can be described thus: Agonist activity at 5HT7 receptor in guinea pig ileum assessed as inhibition of substance P-induced smooth muscle contraction at 2 uM in presence of 3 uM SB-269970. Type of assay: functional, tissue-based. In a few lines:
as §1

The target is the same in assay [7]. The assay can be described thus: Agonist activity at 5HT7 receptor in guinea pig ileum assessed as inhibition of substance P-induced smooth muscle contraction at 0.5 uM. The class given is functional, tissue-based. In a few lines:
as §1

Assay [8] shares this target. The assay can be described thus: Agonist activity at 5HT7 receptor in guinea pig ileum assessed as inhibition of substance P-induced smooth muscle contraction at 1 uM. Type of assay: functional, tissue-based. In a few lines: as §1
For assay [9] the target is unchanged. The assay can be described thus: Agonist activity at 5HT7 receptor in guinea pig ileum assessed as inhibition of substance P-induced smooth muscle contraction at 2 uM. The class given is functional, tissue-based. In a few lines: as §1
In assay [10] the target is T3, 5-hydroxytryptamine receptor 1A (Homo sapiens) (UniProt P08908).
T3 sequence (whole entry): T2 sequence (P08908 whole entry)
The assay can be described thus: Displacement of [3H]-8-OH-DPAT from human cloned 5HT1A receptor at 100 nM.

Assay [11] deals with 5-hydroxytryptamine receptor 7 (Cavia porcellus) (UniProt P50407). The assay can be described thus: Agonist activity at 5HT7 receptor in guinea pig ileum assessed as inhibition of substance P-induced smooth muscle contraction at 0.5 uM in presence of 3 uM SB-269970. Type of assay: functional, tissue-based. The gist of the method: as §1
In assay [12] the target is T1, 5-hydroxytryptamine receptor 7. The assay can be described thus: Agonist activity at human 5HT7A receptor expressed in human HeLa cells assessed as stimulation of cAMP accumulation. Type of assay: functional, cell-based. In a few lines:
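HeLa cells stably expressing human 5-HT7(a) receptor were cultured and seeded into 96-well plates. Cells were exposed to test agent alone, and intracellular cAMP was measured by ELISA.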

In assay [13] the target is T4, Adrenergic receptor alpha-1 (Rattus norvegicus, UniProt P15823+P23944+P43140).
T4 sequence (P15823 whole entry): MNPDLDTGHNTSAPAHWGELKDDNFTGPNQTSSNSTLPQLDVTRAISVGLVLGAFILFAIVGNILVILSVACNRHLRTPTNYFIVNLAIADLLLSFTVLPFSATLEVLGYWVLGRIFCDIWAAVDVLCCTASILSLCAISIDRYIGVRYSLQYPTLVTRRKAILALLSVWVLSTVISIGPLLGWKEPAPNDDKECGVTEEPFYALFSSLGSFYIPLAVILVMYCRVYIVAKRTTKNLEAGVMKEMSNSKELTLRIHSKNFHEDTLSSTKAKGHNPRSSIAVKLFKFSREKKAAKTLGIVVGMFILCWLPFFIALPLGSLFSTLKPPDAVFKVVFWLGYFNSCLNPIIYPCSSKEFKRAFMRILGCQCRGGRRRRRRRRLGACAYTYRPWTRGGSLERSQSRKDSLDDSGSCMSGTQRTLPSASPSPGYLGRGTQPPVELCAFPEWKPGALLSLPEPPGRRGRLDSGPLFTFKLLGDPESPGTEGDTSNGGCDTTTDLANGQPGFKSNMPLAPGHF
T4 sequence (P23944 whole entry): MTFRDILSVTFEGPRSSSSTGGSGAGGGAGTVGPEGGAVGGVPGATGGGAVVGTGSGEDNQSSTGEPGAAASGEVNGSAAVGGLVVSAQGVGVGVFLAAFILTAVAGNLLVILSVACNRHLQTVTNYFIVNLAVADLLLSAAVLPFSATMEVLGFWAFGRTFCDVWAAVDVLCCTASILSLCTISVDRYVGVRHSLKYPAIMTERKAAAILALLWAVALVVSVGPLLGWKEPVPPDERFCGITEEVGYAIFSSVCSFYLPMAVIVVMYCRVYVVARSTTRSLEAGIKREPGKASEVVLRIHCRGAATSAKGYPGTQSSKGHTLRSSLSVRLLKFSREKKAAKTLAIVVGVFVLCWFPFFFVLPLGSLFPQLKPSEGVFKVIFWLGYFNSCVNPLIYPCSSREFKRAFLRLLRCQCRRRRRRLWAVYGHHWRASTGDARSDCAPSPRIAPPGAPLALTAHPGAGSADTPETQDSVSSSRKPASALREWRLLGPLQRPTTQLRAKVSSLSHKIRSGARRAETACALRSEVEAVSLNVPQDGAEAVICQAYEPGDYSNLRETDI
T4 sequence (P43140 whole entry): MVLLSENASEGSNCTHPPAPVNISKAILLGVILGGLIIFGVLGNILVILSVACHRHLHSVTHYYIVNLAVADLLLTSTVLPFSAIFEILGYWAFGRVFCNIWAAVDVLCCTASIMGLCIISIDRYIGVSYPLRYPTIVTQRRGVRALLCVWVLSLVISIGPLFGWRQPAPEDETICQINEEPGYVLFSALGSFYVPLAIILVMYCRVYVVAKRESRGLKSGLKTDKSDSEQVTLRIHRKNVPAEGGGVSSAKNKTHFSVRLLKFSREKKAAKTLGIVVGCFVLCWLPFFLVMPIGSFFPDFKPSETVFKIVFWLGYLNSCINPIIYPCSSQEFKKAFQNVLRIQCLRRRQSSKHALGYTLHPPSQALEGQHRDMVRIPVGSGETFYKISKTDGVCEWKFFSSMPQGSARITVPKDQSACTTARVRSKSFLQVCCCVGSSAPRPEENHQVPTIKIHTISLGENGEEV
The assay can be described thus: Displacement of [3H]prazoin from rat cerebral cortex adrenergic alpha1 receptor. The class given is tissue-based.

Assay [14] has as its target T1, 5-hydroxytryptamine receptor 7. The assay can be described thus: Antagonist activity at human 5HT7A receptor expressed in human HeLa cells assessed as inhibition of 5-HT-induced cAMP accumulation by ELISA. The class given is functional, cell-based. In a few lines:
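HeLa cells stably expressing human 5-HT7(a) were seeded in 96-well plates. They were co-treated with 1 μM 5-HT plus test agent. Intracellular cAMP was read by ELISA, and IC50 was taken for inhibition of 5-HT-stimulated cAMP accumulation.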
(Cyclic AMP is a second messenger, typically raised through Gs and lowered through Gi signalling.)

The structures appear in SMILES notation. Calls of active or inactive are those of the source. No cut-off for these calls is given here. A value given as a limit tells only on which side of the number the result lay.

T1 sequence (P34969 whole entry): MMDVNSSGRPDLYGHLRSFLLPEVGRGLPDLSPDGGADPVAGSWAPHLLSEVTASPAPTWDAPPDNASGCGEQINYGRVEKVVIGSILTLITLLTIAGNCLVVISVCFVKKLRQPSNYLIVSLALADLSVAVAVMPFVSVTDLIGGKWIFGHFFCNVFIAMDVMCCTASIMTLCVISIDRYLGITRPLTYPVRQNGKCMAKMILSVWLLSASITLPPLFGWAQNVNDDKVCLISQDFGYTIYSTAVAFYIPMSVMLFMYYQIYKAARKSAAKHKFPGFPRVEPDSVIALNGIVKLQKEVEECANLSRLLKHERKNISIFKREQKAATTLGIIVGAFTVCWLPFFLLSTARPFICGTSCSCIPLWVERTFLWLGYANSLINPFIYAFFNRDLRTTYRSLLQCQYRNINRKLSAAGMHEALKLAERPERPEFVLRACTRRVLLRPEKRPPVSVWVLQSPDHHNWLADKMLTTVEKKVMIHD
Sequence of 5-hydroxytryptamine receptor 7 (Cavia porcellus) (P50407 whole entry): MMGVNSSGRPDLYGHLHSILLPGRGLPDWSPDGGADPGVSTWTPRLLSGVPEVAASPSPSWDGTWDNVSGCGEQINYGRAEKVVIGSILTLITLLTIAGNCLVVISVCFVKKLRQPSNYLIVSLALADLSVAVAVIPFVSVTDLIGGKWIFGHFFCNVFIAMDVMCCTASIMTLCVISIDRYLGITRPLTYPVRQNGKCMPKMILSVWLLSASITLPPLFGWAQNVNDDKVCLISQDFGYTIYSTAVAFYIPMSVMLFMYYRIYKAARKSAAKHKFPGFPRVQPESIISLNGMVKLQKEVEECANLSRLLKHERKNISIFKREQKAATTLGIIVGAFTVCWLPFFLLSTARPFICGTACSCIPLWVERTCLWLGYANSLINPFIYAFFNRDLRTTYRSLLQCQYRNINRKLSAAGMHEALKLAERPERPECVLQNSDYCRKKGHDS
Sequence of 5-hydroxytryptamine receptor 7 (Rattus norvegicus, UniProt P32305) (P32305 whole entry): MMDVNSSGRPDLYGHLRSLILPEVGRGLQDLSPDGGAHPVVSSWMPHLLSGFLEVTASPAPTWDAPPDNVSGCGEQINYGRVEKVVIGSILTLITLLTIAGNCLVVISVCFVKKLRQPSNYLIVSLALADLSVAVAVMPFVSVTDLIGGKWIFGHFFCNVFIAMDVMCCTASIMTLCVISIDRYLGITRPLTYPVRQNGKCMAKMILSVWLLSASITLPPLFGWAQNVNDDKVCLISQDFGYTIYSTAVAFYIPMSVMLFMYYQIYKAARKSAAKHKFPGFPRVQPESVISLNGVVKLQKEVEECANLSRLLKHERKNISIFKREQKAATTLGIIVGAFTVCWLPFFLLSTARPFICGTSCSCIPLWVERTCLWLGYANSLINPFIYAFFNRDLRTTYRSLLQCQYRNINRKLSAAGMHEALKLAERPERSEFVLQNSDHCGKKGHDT

The Ki is a measure of affinity in units of concentration, obtained from inhibition or displacement. A high value points to a looser hold on the target. `c1ccc(-c2cccc(N3CCNCC3)c2)nc1`: the Ki in [1] was determined as 80 nM; in assay [3] it was 14.9 nM. Moreover, the Activity in assay [2] stood at 27%.
Molecule `c1ccc2c(N3CCNCC3)cccc2c1` returned a Ki in assay [4] of 83 nM.
For the molecule `Cc1nn(C)c(C)c1-c1cccc2c1CC[C@H](N(C)C)C2`, the result in assay [5], in [6] and in assay [7] was inactive. For the same molecule, the outcome in assay [8] and in assay [9] was Active.
Regarding `COc1cccc(OC)c1-c1ccccc1N1CCNCC1`, in [1], the Ki was determined as 96 nM. The Activity in assay [10] turned out to be 21%; in assay [2], 10%.
As for `c1ccc(-c2cccc(N3CCNCC3)c2)cc1`, the Ki in assay [1] came out at 25 nM; in assay [3], 72.1 nM. The same molecule displayed an Activity in assay [2] of 21%.
In the case of `Fc1ccc(-c2ccccc2N2CCNCC2)cc1`, the outcome in [5] and in assay [11] was inactive. The molecule also had a Ki in assay [1] of 2.7 nM. The result in assay [7] and in assay [8] was Active. The Activity was 15% in assay [10] and 14% in assay [2].
Turning to `Cc1ccccc1-c1cccc(N2CCNCC2)c1`, the Ki is 1.4 nM in [1] and 17.4 nM in [3].
As for `COc1ccc(-c2cccc(N3CCNCC3)c2)cc1`, the Ki in assay [1] is > 5000 nM. Also, the Activity in assay [10] stood at 42%; in [2], 29%.
With `COc1cccc(OC)c1-c1cccc(N2CCNCC2)c1`, the results for the Ki in [1] and in assay [3] were 7.1 nM and 149 nM, respectively. In assay [2], this molecule came in with an Activity of 3%.
`COc1ccccc1-c1ccccc1N1CCNCC1` registered a Ki in assay [1] of 18.4 nM.
Broadly, the IC50 is the concentration that inhibits the measured activity by half. On to `COc1ccc(-c2ccccc2N2CCNCC2)cc1`, for which the result in [5], in assay [12] and in [11] was inactive. Besides, the figures for the Ki in assay [13], in [1] and in [3] were 156 nM, 2.6 nM and 476 nM, respectively. The result in assay [7] and in assay [8] was Active. In addition, in assay [14], the IC50 was 438 nM.
With `Cc1ccccc1-c1ccccc1N1CCNCC1`, the inhibition constant (Ki) in [1] was 6.9 nM.
As for `Fc1ccc(-c2cccc(N3CCNCC3)c2)cc1`, the Ki amounted to 109 nM in assay [1] and 63.2 nM in [3]. This molecule came in with an Activity in assay [2] of 3%.
As for `O=[N+]([O-])c1ccc(-c2ccccc2N2CCNCC2)cc1`, the Ki was 105 nM in assay [13] and 7 nM in assay [1]. In assay [10], this molecule returned an Activity of 16%.
Molecule `c1ccc(-c2ccccc2N2CCNCC2)nc1` came in with a Ki in assay [1] of 23 nM. Also, the Activity is 23% in assay [10] and 11% in assay [2].
Regarding `Cc1ccc(-c2ccccc2N2CCNCC2)cc1C`, in assay [6], the outcome was inactive. Also, the Ki in assay [13] worked out at 165 nM; in [1], 1.9 nM. Moreover, in assay [10], the Activity was determined as 22%. For the same molecule, the result in assay [8] and in [9] was Active.
As for `c1ccc(-c2ccccc2N2CCNCC2)cc1`, the result in assay [5], in assay [12] and in assay [11] was inactive. Besides, the results for the Ki in [13], in assay [1] and in assay [3] were 59.1 nM, 1.4 nM and 99 nM, respectively. Further, the outcome in assay [7] and in [8] was Active. Also, the IC50 in [14] is 531 nM.
Consider `O=[N+]([O-])c1ccc(-c2cccc(N3CCNCC3)c2)cc1`, for which the Ki in assay [1] was 13 nM; in assay [3], 31.4 nM. In assay [2], this molecule registered an Activity of 8%.
In assay [1], `Cc1ccc(-c2cccc(N3CCNCC3)c2)cc1C` yielded an inhibitory constant (Ki) of 93 nM. For the same molecule, the Activity in [10] was 34%; in [2], 7%.
With `COc1ccccc1-c1cccc(N2CCNCC2)c1`, the inhibition constant (Ki) in assay [1] was determined as 8.2 nM.
